The results in this text go back to ChEMBL document CHEMBL2157999, “Potent small molecule Hedgehog agonists induce VEGF expression in vitro” (Bioorg Med Chem, 2012).

The structures appear in SMILES notation. Calls of active or inactive are those of the source. The calls are words filed in the database; no cut-off is given here.

Data set [1] addresses Sonic hedgehog protein (Mus musculus, UniProt Q62226). Put plainly: Activation of Shh pathway in mouse Shh-Light II cells assessed as induction of gli1 expression after 48 hrs by […] luminescence assay. The format is functional, cell-based. Put shortly:
(§1)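 Shh-Light II cells were given compounds from DMSO stocks (final DMSO 0.1%; top concentration 1000 nm) for 48 h, then PBS-washed and lysed. Gli reporter luminescence was measured by dual-luciferase and normalized to constitutive Renilla. EC50 came from a Hill-slope fit of RLU/s versus concentration. 2–4 independent experiments, each in technical triplicate.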

Data set [2] concerns HUVEC. Kind of data set: Cytotoxicity against HUVEC up to 10 uM after 24 hrs by WST-1 assay. As to conditions: human. The format is cell-based. Put shortly:
(§2)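 HUVEC were seeded at 7500 cells/well and exposed to a compound concentration series (<0.5% DMSO) for 24 h. WST-1 was then added and incubated 24 h. Absorbance at 440 and 650 nm was read, and the absorbance difference was plotted against concentration.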

In data set [3] the target is Sonic hedgehog protein (Homo sapiens) (UniProt Q15465). Put plainly: Activation of Shh pathway in human foreskin fibroblasts assessed as increase in VEGF expression after 48 hrs by ELISA. Put shortly: (§3)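 Primary foreskin fibroblasts were plated in DMEM with 10% FBS for 24 h, washed free of nonadherent cells and reseeded at 14000 cells/well. After 72 h the medium was replaced with compound (0.1–1.0 µm range, <0.1% DMSO). Cells were held 48 h at 37 °C, 5% CO2. Three independent experiments.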
Chain of Sonic hedgehog protein (Homo sapiens) (Q15465 24-197 limits assumed): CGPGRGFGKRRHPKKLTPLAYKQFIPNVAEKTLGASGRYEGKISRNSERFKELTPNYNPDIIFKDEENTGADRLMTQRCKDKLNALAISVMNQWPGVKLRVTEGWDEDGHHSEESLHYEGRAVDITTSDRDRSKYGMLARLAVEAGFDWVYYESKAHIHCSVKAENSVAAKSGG

Data set [4] has the same target. Kind of data set: Activation of Shh pathway in human foreskin fibroblasts assessed as increase in VEGF expression at 0.1 to 1 uM after 48 hrs by ELISA relative to control. Put shortly:
as §3
For orientation: ELISA stands for enzyme-linked immunosorbent assay.

The target is the same in data set [5]. Put plainly: Activation of Shh pathway in human foreskin fibroblasts assessed as induction of maximum VEGF expression at 1 uM after 48 hrs by ELISA relative to control. Put shortly:
as §3

For data set [6], the system named is HUVEC. Put plainly: Induction of HUVEC proliferation after 48 hrs by BrdU-incorporation assay. The settings on record: Homo sapiens. The format is functional, cell-based. Put shortly: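 HUVEC were seeded at 5000 cells/well. After 24 h the medium was swapped for a compound dilution series (≤0.5% DMSO) and incubated 48 h. BrdU incorporation was read by chemiluminescent ELISA.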

For data set [7], the system named is HUVEC. Put plainly: Induction of angiogenesis in HUVEC assessed as formation of cell sprouts after 48 hrs by 3D spheroid angiogenesis assay. The settings on record: Homo sapiens.
The target of data set [8] is Sonic hedgehog protein (Mus musculus) (UniProt Q62226). Put plainly: Activation of Shh pathway in mouse Shh-Light II cells assessed as induction of gli1 expression at 1 uM after 48 hrs by […] luminescence assay. The format is functional, cell-based. Put shortly: as §1
The subject of data set [9] is HUVEC. Kind of data set: Cytotoxicity against HUVEC after 24 hrs by WST-1 assay. The format is cell-based. As to conditions: Homo sapiens. Put shortly:
as §2

Data set [10] concerns the target Sonic hedgehog protein (Homo sapiens) (UniProt Q15465). Kind of data set: Activation of Shh pathway in human foreskin fibroblasts assessed as induction of maximum VEGF expression at 0.5 uM after 48 hrs by ELISA relative to control. Put shortly: as §3
The nature of data set [11]: Ratio of compound IC50 to SAG IC50 for HUVEC. The class given is ADME, cell-based. The settings on record: human, HUVEC cells; read-out: Ratio IC50.

Chain of Sonic hedgehog protein (Q62226 25-198 limits assumed): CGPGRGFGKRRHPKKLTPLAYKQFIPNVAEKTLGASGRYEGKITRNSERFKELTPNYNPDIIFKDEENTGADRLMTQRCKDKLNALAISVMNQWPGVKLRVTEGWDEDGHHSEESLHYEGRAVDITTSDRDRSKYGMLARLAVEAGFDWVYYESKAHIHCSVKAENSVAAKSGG

As for `CN[C@H]1CC[C@@H](N(Cc2cccc(-c3ccncc3)c2)C(=O)c2sc3ccccc3c2Cl)CC1`, the EC50 in data set [1] worked out at 0.0618 µM. In addition, the results for the Activity result in data set [2], in data set [3] and in [5] were “Non-toxic”, “Dose-dependent effect” and 23.8 pg/mL, respectively. In addition, the fold change (FC) in data set [4] was 7. Besides, the result in data set [6] and in data set [7] was inactive.

Take `CCOc1cc(C(=O)N(Cc2cccc(-c3ccncc3)c2)[C@H]2CC[C@H](NC)CC2)cc(OCC)c1OCC`: the result in data set [8], in [6] and in data set [7] was inactive.

On to `O=C(c1sc2cccc(Cl)c2c1Cl)N(Cc1cccc(-c2ccncc2)c1)C1CCNCC1`, for which the result in data set [8], in [6] and in data set [7] was inactive.

Consider `CC(=O)Nc1ccc(CN(C(=O)c2sc3cccc(Cl)c3c2Cl)C2CCNCC2)cc1`, for which the outcome in [8], in data set [6] and in data set [7] was inactive.

Take `CC(=O)Nc1ccc(CN(C(=O)c2sc3cc(F)ccc3c2Cl)C2CCNCC2)cc1`: the outcome in [8], in [6] and in data set [7] was inactive.

In the case of `CN[C@H]1CC[C@H](N(Cc2cccc(-c3ccncc3)c2)C(=O)c2cc3ccccc3s2)CC1`, the result in data set [8], in data set [6] and in [7] was inactive.

For `CC(=O)Nc1ccc(CN(C(=O)c2oc3ccccc3c2C)C2CCNCC2)cc1`, the result in data set [8], in data set [6] and in [7] was inactive.

As for `O=C(c1sc2ccccc2c1Cl)N(Cc1cccc(-c2ccncc2)c1)C1CCNCC1`, the result in [8], in [6] and in [7] was inactive.

As to `N#Cc1ccc(CN(C(=O)c2sc3ccccc3c2Cl)C2CCNCC2)cc1`, the outcome in data set [8], in [6] and in [7] was inactive.

As for `O=C(c1sc2cccc(Cl)c2c1Cl)N(Cc1ccco1)C1CCNCC1`, the result in data set [8], in data set [6] and in data set [7] was inactive.

With `O=C(c1sc2ccccc2c1Cl)N(Cc1ccnc2ccccc12)C1CCNCC1`, the outcome in [8], in data set [6] and in [7] was inactive.

On to `O=C(c1sc2cc(F)ccc2c1Cl)N(Cc1ccco1)C1CCNCC1`, for which the result in data set [8], in data set [6] and in [7] was inactive.

Consider `CN[C@H]1CC[C@H](N(Cc2cccc(-c3ccncc3)c2)C(=O)c2ccc(-c3ccccc3)o2)CC1`, for which the EC50 in [1] stood at 0.0538 µM. For the same molecule, the Activity result in data set [2] was “Non-toxic”. Moreover, the outcome in data set [6] and in data set [7] was inactive.

`CN[C@H]1CC[C@H](N(Cc2cccc(-c3ccncc3)c2)C(=O)c2sc3ccccc3c2Cl)CC1`: the concentration giving a half-maximal response (EC50) in data set [1] amounted to 0.0088 µM. The Activity entry in data set [2] was “Non-toxic”; in [3] it was “Dose-dependent effect”; in data set [10], 29.6 pg/mL. For the same molecule, half-maximal inhibition in data set [9] (IC50) was put at 22 µM. Also, in [4], the fold change (FC) was found to be 7. The result in [6] and in [7] was inactive.

`Cc1c(C(=O)N(Cc2cccs2)C2CCNCC2)oc2ccccc12`: the result in data set [8], in [6] and in [7] was inactive.

As for `CN[C@H]1CC[C@H](N(Cc2cccc(-c3ccncc3)c2)C(=O)c2sc3cc(Cl)ccc3c2Cl)CC1`, the outcome in [8], in data set [6] and in data set [7] was inactive.

With `CN[C@H]1CC[C@H](N(Cc2cccc(-c3ccncc3)c2)C(=O)c2[nH]c3ccccc3c2Cl)CC1`, in [1], the EC50 was determined as 0.118 µM. Besides, the Activity entry in data set [2] is “Non-toxic”. Further, the result in [6] and in data set [7] was inactive.

For `O=C(c1sc2ccccc2c1Cl)N(Cc1ccco1)C1CCNCC1`, the outcome in [8], in data set [6] and in data set [7] was inactive.

`N#Cc1ccc(CN(C(=O)c2sc3cccc(Cl)c3c2Cl)C2CCNCC2)cc1`: the outcome in data set [8], in data set [6] and in data set [7] was inactive.

As to `CN[C@H]1CC[C@H](N(Cc2cccc(-c3ccncc3)c2)C(=O)c2sc3cc(F)ccc3c2Cl)CC1`, the EC50 in data set [1] was 0.176 µM. For the same molecule, the Activity entry in [2] was “Non-toxic”; in [3] it was “Dose-dependent effect”; in data set [5], 32.2 pg/mL. Moreover, the fold change (FC) in [4] turned out to be 7. For the same molecule, the result in data set [6] and in [7] was inactive.

As to `Cc1c(C(=O)N(Cc2ccco2)C2CCNCC2)oc2ccccc12`, the outcome in [8], in [6] and in [7] was inactive.

On to `CN[C@H]1CC[C@H](N(Cc2cccc(-c3ccncc3)c2)C(=O)c2oc3ccccc3c2C)CC1`, for which the outcome in data set [8], in data set [6] and in [7] was inactive.

Consider `CC(=O)Nc1ccc(CN(C(=O)c2sc3ccccc3c2Cl)C2CCNCC2)cc1`, for which the result in data set [8], in data set [6] and in [7] was inactive.

Take `CN[C@H]1CC[C@H](N(Cc2ccnc3ccccc23)C(=O)c2sc3ccccc3c2Cl)CC1`: the outcome in data set [8], in data set [6] and in [7] was inactive.

Turning to `O=C(c1sc2ccccc2c1Cl)N(Cc1cccc(Br)c1)C1CCNCC1`, the outcome in data set [8], in data set [6] and in data set [7] was inactive.

As for `CN[C@H]1CC[C@H](N(Cc2ccncc2)C(=O)c2sc3ccccc3c2Cl)CC1`, the result in data set [8], in data set [6] and in data set [7] was inactive.

As to `CN[C@H]1CC[C@H](NCc2cccc(-c3ccncc3)c2)CC1`, the result in data set [8], in [6] and in data set [7] was inactive.

`O=C(c1sc2ccccc2c1Cl)N(Cc1cccs1)C1CCNCC1`: the outcome in [8], in data set [6] and in [7] was inactive.

In the case of `N#Cc1ccc(CN(C(=O)c2sc3cc(F)ccc3c2Cl)C2CCNCC2)cc1`, the result in data set [8], in data set [6] and in data set [7] was inactive.

In the case of `CN[C@H]1CC[C@@H](N(Cc2cccc(-c3ccncc3)c2)C(=O)c2sc3cccc(Cl)c3c2Cl)CC1`, in data set [1], the EC50 was 0.0076 µM. Further, the Activity entry in data set [2] was “Non-toxic”. Also, the result in data set [6] and in [7] was inactive.

As to `CN[C@H]1CC[C@H](N(Cc2cccc(-c3ccncc3)c2)C(=O)c2sc3cccc(Cl)c3c2Cl)CC1`, the half-maximal effective concentration (EC50) in [1] came to 0.0219 µM. In addition, the Activity entry in [2] is “Non-toxic”; in data set [3], “Dose-dependent effect”; in data set [5], 32.4 pg/mL. For the same molecule, the IC50 in data set [9] stood at 250 µM. The selectivity ratio in [11] was found to be 10. Also, the fold change (FC) in data set [4] turned out to be 7. Further, the result in data set [6] and in [7] was inactive.

With `O=C(c1sc2cc(F)ccc2c1Cl)N(Cc1cccc(-c2ccncc2)c1)C1CCNCC1`, the result in data set [8], in [6] and in data set [7] was inactive.

The EC50 is the midpoint of the concentration-response curve. One may read the IC50 as the point on the concentration scale where inhibition reaches its midpoint. High values mean weaker potency in that assay, low ones greater potency in that assay.
